“Also recorded” adds a separate entry of the source. Where two headings read alike, the source gives them in different places. Marks after values point to notes of the source that are not given here.
Legend:
[1] = target: T1, Torpedo nACh receptor (Tetronarce californica, UniProt P02710+P02712+P02714+P02718); test: Photoincorporation of [3H]6 into nACh receptor-rich Torpedo membranes; assay type: binding; details: for effect on nACh receptor subunit photolabeling by [3H]6: absence of agonist (resting state), 100 μM drug
Outline: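 Electric-organ membranes were held at 2 mg protein/mL in Torpedo saline (pH 7.0) with 1 mM oxidized glutathione. Aliquots (160 pmol ACh sites) were equilibrated 30 min with 1.7 μM tritiated test compound (12 Ci/mmol), alone or with 100 μM tetracaine, 100 μM phencyclidine, 300 μM parent anesthetic and/or 1 mM carbamylcholine. Samples were UV-irradiated (365 nm) on ice for 30 min, then run on SDS-PAGE. Read-outs were fluorography (2 weeks) and scintillation counting of excised subunit bands.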

[2] = target: human α1β2γ2L GABAA receptor (Homo sapiens, UniProt P14867+P18507+P47870); test: Two electrode voltage clamp of GABAA receptor currents in Xenopus oocytes; assay type: cell-based; details: for Imax of GABA current enhancement / nH of GABA current enhancement: 3 μM GABA (~EC5); for nH of GABA concentration response curve in the presence of drug: 6 μM 6; for nH of GABA concentration response curve in the presence of drug / Shift in GABA dose response curve to the left: 4.4 μM propofol; for Shift in GABA dose response curve to the left: twice the tadpole anesthesia EC50: 6 μM 6
[3] = target: α1β3γ2 GABAA receptors (benzodiazepine site) (Homo sapiens, UniProt P14867+P18507+P28472); assay type: binding; details: for Enhancement of specific [3H]flunitrazepam binding: maximal effect; for effect on [3H]flunitrazepam binding above 40 μM: above 40 μM up to 400 μM
[4] = target: α1β3γ2 GABAA receptors (agonist site) (Homo sapiens, UniProt P14867+P18507+P28472); test: Modulation of [3H]muscimol binding to GABAA receptor membranes from HEK293 cells
[5] = target: T1, Torpedo nACh receptor; test: Inhibition of ACh-elicited currents of Torpedo nACh receptors in Xenopus oocytes; assay type: cell-based; details: 10 μM ACh (~EC20)
Outline: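 Two-electrode voltage clamp at room temperature on Xenopus oocytes. Oocytes were injected with ~25 ng Torpedo subunit cRNA at 2α:1β:1γ:1δ, clamped at −50 mV and perfused with ND96 (pH 7.5) at ~2 mL/min. 10 μM ACh was applied, then ACh plus rising test compound (10 mM DMSO stock diluted in ND96). Applications lasted 15–20 s with ~3 min washes. Currents were normalized to ACh alone and fit to a logistic equation; 3 oocytes.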

[6] = test system: Xenopus laevis tadpoles; details: read-out: General Anesthesia LoRR EC50, cited from earlier work
[7] = test system: GABAA receptor; details: cited from earlier work
[8] = pure propofol in water; cited from earlier work
[9] = Octanol/water partition coefficient by HPLC; assay type: physicochemical; details: estimated by HPLC of both phases
[10] = Stability in aqueous buffer at 4°C; assay type: physicochemical; details: 0.01M Tris/HCl pH 7.4, concentration close to saturation
Outline: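 Excess test compound was stirred 24 h in 0.01 M Tris/HCl, pH 7.4, and centrifuged at 10,000g to give a near-saturated solution. This was stored at 4°C and monitored over time by reverse-phase HPLC (acetonitrile elution).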

[11] = test system: Xenopus laevis tadpoles; test: General anesthetic potency, loss of righting reflexes; assay type: in vivo; details: recovery in fresh solution overnight
[12] = added to carbamylcholine-treated samples

T1 sequence (P02710 25-461): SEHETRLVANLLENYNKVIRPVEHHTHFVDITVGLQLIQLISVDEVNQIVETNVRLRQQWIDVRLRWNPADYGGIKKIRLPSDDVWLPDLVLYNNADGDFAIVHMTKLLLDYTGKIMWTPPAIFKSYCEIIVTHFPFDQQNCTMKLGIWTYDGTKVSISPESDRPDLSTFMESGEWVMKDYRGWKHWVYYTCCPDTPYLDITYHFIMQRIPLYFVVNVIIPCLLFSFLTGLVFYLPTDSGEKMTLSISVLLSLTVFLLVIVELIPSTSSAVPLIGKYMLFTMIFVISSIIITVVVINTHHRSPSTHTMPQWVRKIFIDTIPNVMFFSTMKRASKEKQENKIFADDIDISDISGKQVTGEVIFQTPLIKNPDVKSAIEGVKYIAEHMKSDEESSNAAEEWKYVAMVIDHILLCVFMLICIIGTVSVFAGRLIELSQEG
T1 sequence (P02712 25-493): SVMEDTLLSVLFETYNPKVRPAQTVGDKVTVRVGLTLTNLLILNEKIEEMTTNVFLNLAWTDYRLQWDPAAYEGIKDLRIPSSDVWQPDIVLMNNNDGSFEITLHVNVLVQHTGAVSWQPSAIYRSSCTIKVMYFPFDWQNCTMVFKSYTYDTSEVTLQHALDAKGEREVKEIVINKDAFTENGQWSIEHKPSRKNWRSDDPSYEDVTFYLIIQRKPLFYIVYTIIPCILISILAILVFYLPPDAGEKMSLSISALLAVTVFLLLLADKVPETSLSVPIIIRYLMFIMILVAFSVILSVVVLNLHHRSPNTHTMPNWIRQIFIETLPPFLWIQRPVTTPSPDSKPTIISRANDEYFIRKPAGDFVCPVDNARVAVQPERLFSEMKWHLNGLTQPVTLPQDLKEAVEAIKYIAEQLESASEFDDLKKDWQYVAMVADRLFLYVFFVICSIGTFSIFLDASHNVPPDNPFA
T1 sequence (P02714 18-506): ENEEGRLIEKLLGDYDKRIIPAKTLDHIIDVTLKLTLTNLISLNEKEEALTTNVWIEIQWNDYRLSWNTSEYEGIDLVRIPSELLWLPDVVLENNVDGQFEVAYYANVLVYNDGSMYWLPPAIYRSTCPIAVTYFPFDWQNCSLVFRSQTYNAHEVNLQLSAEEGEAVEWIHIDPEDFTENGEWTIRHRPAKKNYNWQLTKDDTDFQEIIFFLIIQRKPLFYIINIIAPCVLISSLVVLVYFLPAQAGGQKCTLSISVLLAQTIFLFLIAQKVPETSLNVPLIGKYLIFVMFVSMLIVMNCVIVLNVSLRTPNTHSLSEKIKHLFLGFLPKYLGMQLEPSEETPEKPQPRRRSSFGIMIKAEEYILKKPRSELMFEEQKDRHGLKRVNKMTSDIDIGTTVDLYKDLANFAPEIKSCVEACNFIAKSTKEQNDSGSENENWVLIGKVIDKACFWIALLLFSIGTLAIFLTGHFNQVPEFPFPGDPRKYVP
T1 sequence (P02718 22-522): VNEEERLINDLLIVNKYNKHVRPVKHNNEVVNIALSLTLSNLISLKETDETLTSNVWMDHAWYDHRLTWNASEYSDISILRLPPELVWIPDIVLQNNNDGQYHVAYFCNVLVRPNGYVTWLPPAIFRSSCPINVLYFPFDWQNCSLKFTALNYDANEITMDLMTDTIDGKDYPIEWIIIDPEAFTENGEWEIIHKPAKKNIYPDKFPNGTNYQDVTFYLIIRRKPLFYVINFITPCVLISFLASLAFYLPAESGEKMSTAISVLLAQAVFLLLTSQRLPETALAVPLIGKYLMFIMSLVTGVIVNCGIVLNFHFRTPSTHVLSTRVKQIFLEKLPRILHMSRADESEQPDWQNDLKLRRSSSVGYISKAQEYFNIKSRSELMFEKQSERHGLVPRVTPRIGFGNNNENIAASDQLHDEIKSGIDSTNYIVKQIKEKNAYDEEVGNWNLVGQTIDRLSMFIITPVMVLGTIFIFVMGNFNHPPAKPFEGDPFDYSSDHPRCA
human α1β2γ2L GABAA receptor, sequence (P14867 28-456): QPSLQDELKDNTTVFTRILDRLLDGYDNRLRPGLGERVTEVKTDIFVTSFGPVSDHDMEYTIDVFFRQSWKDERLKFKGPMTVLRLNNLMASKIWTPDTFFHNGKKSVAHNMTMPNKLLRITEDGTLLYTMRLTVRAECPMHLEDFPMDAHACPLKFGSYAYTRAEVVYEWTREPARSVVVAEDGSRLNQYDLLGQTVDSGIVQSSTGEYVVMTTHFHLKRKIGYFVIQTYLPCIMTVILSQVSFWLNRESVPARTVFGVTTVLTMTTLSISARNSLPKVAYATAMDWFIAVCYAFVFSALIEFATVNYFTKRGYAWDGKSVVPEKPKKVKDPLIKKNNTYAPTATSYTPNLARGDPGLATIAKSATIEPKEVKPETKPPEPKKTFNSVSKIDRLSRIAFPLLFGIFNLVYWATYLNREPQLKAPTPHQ
human α1β2γ2L GABAA receptor, sequence (P47870 25-512 limits assumed): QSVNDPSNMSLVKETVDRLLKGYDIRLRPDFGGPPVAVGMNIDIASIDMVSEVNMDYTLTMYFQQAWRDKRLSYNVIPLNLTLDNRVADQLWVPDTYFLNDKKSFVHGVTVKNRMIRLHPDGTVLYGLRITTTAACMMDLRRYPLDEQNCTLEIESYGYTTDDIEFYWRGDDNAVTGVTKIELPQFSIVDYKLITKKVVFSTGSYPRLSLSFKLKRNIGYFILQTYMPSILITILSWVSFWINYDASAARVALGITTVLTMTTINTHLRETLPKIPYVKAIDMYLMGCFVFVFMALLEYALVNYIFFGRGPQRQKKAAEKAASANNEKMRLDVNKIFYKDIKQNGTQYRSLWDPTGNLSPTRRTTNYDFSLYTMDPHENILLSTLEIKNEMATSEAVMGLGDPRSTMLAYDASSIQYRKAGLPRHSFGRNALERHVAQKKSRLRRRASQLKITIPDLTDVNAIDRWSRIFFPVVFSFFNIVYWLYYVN
human α1β2γ2L GABAA receptor, sequence (P18507 40-475): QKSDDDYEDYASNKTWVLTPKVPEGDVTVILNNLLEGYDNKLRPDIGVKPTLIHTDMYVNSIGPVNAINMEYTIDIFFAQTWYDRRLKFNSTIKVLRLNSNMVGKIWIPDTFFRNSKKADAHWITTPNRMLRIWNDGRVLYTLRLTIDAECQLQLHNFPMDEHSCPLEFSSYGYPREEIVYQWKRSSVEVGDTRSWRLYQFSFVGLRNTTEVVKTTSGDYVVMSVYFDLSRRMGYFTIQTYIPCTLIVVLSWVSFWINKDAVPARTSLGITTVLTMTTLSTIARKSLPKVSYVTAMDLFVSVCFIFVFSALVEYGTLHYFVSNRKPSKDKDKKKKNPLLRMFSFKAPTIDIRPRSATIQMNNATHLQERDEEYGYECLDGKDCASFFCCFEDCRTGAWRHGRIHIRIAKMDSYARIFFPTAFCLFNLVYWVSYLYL
α1β3γ2 GABAA receptors (agonist site), sequence (P14867 28-456): as the sequence (P14867 28-456) above
α1β3γ2 GABAA receptors (agonist site), sequence (P28472 26-473): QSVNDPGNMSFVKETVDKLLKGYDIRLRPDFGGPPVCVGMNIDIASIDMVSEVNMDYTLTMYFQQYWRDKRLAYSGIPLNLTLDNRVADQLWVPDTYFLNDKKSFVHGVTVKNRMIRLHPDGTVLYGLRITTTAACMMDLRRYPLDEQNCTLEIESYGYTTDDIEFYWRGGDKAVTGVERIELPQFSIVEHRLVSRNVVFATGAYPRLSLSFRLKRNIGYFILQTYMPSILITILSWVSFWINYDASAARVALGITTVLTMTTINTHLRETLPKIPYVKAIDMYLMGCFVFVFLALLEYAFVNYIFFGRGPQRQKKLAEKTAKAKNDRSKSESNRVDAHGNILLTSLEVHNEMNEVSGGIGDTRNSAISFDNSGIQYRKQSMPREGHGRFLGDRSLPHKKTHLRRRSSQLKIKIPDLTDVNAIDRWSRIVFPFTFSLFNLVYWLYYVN
α1β3γ2 GABAA receptors (agonist site), sequence (P18507 40-475): as the sequence (P18507 40-475) above
α1β3γ2 GABAA receptors (benzodiazepine site), sequence (P14867 28-456): as the sequence (P14867 28-456) above
α1β3γ2 GABAA receptors (benzodiazepine site), sequence (P28472 26-473): as the sequence (P28472 26-473) above
α1β3γ2 GABAA receptors (benzodiazepine site), sequence (P18507 40-475): as the sequence (P18507 40-475) above

Compound | Imax of GABA current enhancement [2] [%] | nH of GABA current enhancement [2] | nH of GABA concentration response curve in the presence of drug [2] | Shift in GABA dose response curve to the left [2] | Enhancement of specific [3H]flunitrazepam binding ([3]; 1.5 nM [3H]flunitrazepam) | effect on [3H]flunitrazepam binding above 40 μM [3] | nH of ACh current inhibition [5] | EC50 ([6]; ref Hall et al, 2010 [13]) [nM] | effect on nACh receptor subunit photolabeling by [3H]6 [1] | further results
CC(C)c1cc(CCCC2(C)N=N2)cc(C(C)C)c1O [[^3H]6, ^3H-2,6-Diisopropyl-4-[3-(3-methyl-3H-diazirin-3-yl)-propyl]-phenol] | – | – | – | – | – | – | – | – | – | carbamylcholine-enhanced 3H photoincorporation in nACh receptor α-subunit ([1]; 1.7 μM [3H]6): 3000 cpm; fraction of nACh receptor α-subunits photolabeled ([1]; 1.7 μM [3H]6, carbamylcholine-enhanced): 0.2%
CC(C)c1cccc(C(C)C)c1O [propofol, 2,6-diisopropylphenol] | 16 ± 3 | 1.7 ± 1.2 | 1.1 ± 0.3 | 11 ^a fold | ~ 200% | caused a rapid decrease in binding | 0.8 ± 0.1 | 2800 | – | Direct activation, current as % of maximal GABA response ([2]; absence of GABA): 30–50%; Enhancement of [3H]flunitrazepam binding ([3]; 1.5 nM [3H]flunitrazepam): 2x ^a; Enhancement of [3H]muscimol binding ([4]; 3 nM [3H]muscimol): 2.4x ^a; effect on [3H]muscimol binding above 30 μM ([4]; above 30 μM): caused a sharp decrease in binding; additional increase of [3H]6 photoincorporation [1, 12]: ~ 20%; EC50 ([6]; ref Krasowski et al, 2001 [2]): 1900 nM; Direct activation, currents as % of the maximal GABA response ([7]; propofol alone): 30 – 70%; Direct activation ([7]; ref Krasowski et al, 2001 [2]): 67%; saturated concentration in water [8]: 1 ± 0.02 mM
CC(C)c1cc(CCCC2(C)N=N2)cc(C(C)C)c1O [Compound 6, 2,6-Diisopropyl-4-[3-(3-methyl-3H-diazirin-3-yl)-propyl]-phenol] | 22 ± 6 | 1.4 ± 1.3 | 0.9 ± 0.2 | 9 ^a fold | ~ 150% | caused no further change | 0.9 ± 0.2 | – | – | octanol/water partition coefficient [9]: 15,600 ± 1200; time stable in buffer [10]: at least 2.5 days; reversibility of anesthesia [11]: reversible; EC50 [3]: ~500 nM; EC50 [4]: ~500 nM
CCCCNc1ccc(C(=O)OCCN(C)C)cc1 [tetracaine] | – | – | – | – | – | – | – | – | little effect; also recorded: no effect | –
c1ccc(C2(N3CCCCC3)CCCCC2)cc1 [phencyclidine] | – | – | – | – | – | – | – | – | little effect | additional decrease of [3H]6 photoincorporation [1, 12]: ~ 20%
CC(C)c1ccc(C2(C(F)(F)F)N=N2)cc1O [m-TFD-propofol, 2-isopropyl-5-[3-(trifluoromethyl)-3H-diazirin-3-yl]phenol] | – | – | – | – | – | – | – | 3100 | – | Direct activation ([7]; m-TFD-propofol at 30 μM, ref Hall et al, 2010 [13]): no direct agonist activity

Source: publication PMC3580944 (Journal of medicinal chemistry, 2011)
